Experimental data taken from ChEMBL document CHEMBL2331189, “Synthesis of tacrine-lophine hybrids via one-pot four component reaction and biological evaluation as acetyl- and butyrylcholinesterase inhibitors” (Eur J Med Chem, 2013).

Experiments:
[1] = Ratio of IC50 for BuChE in human plasma to IC50 for AChE in Wistar rat brain cortex; assay type: cell-free
[2] = molecular target: Cholinesterase (Homo sapiens, UniProt P06276); test: Inhibition of BuChE in human plasma using butyrylthiocholine iodide as substrate by Ellman's colorimetric method
Outline: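 The BuChE source is plasma from 5 healthy human volunteers (24–60 years, both sexes), centrifuged at 1000× g for 15 min at room temperature and stored at −20 °C. In 20 mM phosphate buffer pH 7.4, plasma was incubated 150 s with 0.8 mM butyrylthiocholine iodide and DTNB. Absorbance of the yellow anion was read at 415 nm. Protein was determined by Peterson-modified Lowry against BSA.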

[3] = molecular target: T1, Acetylcholinesterase (Rattus norvegicus, UniProt P37136); test: Inhibition of AChE in Wistar rat brain cortex using acetylthiocholine iodide as substrate by Ellman's colorimetric method
T1 sequence (P37136 whole entry): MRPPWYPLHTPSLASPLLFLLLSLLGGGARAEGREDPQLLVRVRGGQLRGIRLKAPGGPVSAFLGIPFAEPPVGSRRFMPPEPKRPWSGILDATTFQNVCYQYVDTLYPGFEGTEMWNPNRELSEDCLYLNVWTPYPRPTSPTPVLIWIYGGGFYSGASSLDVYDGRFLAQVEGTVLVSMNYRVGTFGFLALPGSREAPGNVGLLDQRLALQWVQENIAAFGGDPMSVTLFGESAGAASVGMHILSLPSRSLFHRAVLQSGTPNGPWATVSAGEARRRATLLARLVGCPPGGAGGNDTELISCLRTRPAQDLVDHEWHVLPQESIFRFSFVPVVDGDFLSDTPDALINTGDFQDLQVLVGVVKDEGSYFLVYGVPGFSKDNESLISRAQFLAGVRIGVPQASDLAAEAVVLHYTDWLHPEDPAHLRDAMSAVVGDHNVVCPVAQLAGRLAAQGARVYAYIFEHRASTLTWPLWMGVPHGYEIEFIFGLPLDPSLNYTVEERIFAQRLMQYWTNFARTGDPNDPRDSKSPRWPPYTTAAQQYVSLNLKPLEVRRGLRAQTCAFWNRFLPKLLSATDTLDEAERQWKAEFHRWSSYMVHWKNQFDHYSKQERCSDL
Outline: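 Enzyme source is the cortex of adult male Wistar rats (2–3 months), dissected on ice and homogenized in cold 10 mM Tris-HCl pH 7.2 with 160 mM sucrose. The 10,000× g supernatant (10 min, 4 °C) was stored at −20 °C. The sample in 20 mM phosphate pH 7.4 was incubated 150 s with 0.8 mM acetylthiocholine iodide plus DTNB.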

Chain of Cholinesterase (P06276 whole entry): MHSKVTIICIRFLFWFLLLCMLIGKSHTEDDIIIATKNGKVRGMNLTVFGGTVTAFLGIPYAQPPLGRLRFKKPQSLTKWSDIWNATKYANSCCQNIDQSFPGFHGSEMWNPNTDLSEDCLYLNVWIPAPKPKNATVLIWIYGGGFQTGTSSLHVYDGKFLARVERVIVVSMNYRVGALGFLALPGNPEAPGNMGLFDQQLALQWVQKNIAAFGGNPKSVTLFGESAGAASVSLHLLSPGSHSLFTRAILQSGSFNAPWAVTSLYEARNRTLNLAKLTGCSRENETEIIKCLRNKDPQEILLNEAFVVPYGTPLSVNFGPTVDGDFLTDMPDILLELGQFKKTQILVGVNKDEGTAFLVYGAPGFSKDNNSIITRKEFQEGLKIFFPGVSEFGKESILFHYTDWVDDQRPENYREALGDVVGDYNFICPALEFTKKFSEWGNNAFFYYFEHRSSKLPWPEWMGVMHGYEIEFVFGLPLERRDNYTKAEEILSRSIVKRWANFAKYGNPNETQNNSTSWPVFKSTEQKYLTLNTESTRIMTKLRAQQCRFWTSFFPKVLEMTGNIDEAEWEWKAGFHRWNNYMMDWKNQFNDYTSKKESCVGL

SMILES | Ratio IC50 [1] | IC50 ([2]; read-out: IC50) [nM] | IC50 ([3]; read-out: IC50) [nM] | IC50 [3] | IC50 [2]
Fc1ccc(-c2nc(-c3ccccc3)c(-c3ccccc3)n2CCCCCCCCNc2c3c(nc4ccccc24)CCCC3)cc1 | 2.2 | 57.3 | 25.8 | – | –
COc1ccc(-c2nc(-c3ccccc3)c(-c3ccccc3)n2CCCCCCNc2c3c(nc4ccccc24)CCCC3)cc1 | – | 36 | – | Not Active | –
c1ccc(-c2nc(-c3ccccc3)n(CCCCCCCCCn3c(-c4ccccc4)nc(-c4ccccc4)c3-c3ccccc3)c2-c2ccccc2)cc1 | – | – | – | Not Active | Not Active
N#Cc1ccc(-c2nc(-c3ccccc3)c(-c3ccccc3)n2CCCCCCCCNc2c3c(nc4ccccc24)CCCC3)cc1 | – | 30.5 | – | Not Active | –
Clc1cccc(-c2nc(-c3ccccc3)c(-c3ccccc3)n2CCCCCCCCNc2c3c(nc4ccccc24)CCCC3)c1 | – | – | – | Not Active | Not Active
Fc1ccc(-c2nc(-c3ccccc3)c(-c3ccccc3)n2CCCCCCCNc2c3c(nc4ccccc24)CCCC3)cc1 | 1.7 | 67.3 | 38.5 | – | –
c1ccc(-c2nc(-c3ccccc3)n(CCCCCCNc3c4c(nc5ccccc35)CCCC4)c2-c2ccccc2)cc1 | – | 58 | – | Not Active | –
Clc1cccc(-c2nc(-c3ccccc3)c(-c3ccccc3)n2CCCCCCCNc2c3c(nc4ccccc24)CCCC3)c1 | – | – | – | Not Active | Not Active
c1ccc(-c2nc(-c3ccccc3)n(CCCCCCCn3c(-c4ccccc4)nc(-c4ccccc4)c3-c3ccccc3)c2-c2ccccc2)cc1 | – | – | – | Not Active | Not Active
c1ccc(-c2nc(-c3ccccc3)n(CCCCCCCCn3c(-c4ccccc4)nc(-c4ccccc4)c3-c3ccccc3)c2-c2ccccc2)cc1 | – | – | 42.5 | – | Not Active
O=[N+]([O-])c1ccc(-c2nc(-c3ccccc3)c(-c3ccccc3)n2CCCCCCCCNc2c3c(nc4ccccc24)CCCC3)cc1 | – | 120 | – | Not Active | –
c1ccc(-c2nc(-c3ccccc3)n(CCCCCCCCNc3c4c(nc5ccccc35)CCCC4)c2-c2ccccc2)cc1 | – | – | – | Not Active | Not Active
Clc1ccc(-c2nc(-c3ccccc3)c(-c3ccccc3)n2CCCCCCCCNc2c3c(nc4ccccc24)CCCC3)cc1 | 18.5 | 109 | 5.87 | – | –
Clc1ccc(-c2nc(-c3ccccc3)c(-c3ccccc3)n2CCCCCCCCCNc2c3c(nc4ccccc24)CCCC3)cc1 | – | – | – | Not Active | Not Active
Clc1ccc(-c2nc(-c3ccccc3)c(-c3ccccc3)n2CCCCCCCNc2c3c(nc4ccccc24)CCCC3)cc1 | 0.6 | 37.6 | 59.8 | – | –
COc1ccc(-c2nc(-c3ccccc3)c(-c3ccccc3)n2CCCCCCCNc2c3c(nc4ccccc24)CCCC3)cc1 | 0.9 | 61.7 | 68.7 | – | –
c1ccc(-c2nc(-c3ccccc3)n(CCCCCCCCCCn3c(-c4ccccc4)nc(-c4ccccc4)c3-c3ccccc3)c2-c2ccccc2)cc1 | – | – | – | Not Active | Not Active
Clc1ccc(-c2nc(-c3ccccc3)c(-c3ccccc3)n2CCCCCCCCCCNc2c3c(nc4ccccc24)CCCC3)cc1 | – | – | – | Not Active | Not Active
Clc1ccc(-c2nc(-c3ccccc3)c(-c3ccccc3)n2CCCCCCNc2c3c(nc4ccccc24)CCCC3)cc1 | – | 29.3 | – | Not Active | –
c1ccc(-c2nc(-c3ccccc3)n(CCCCCCn3c(-c4ccccc4)nc(-c4ccccc4)c3-c3ccccc3)c2-c2ccccc2)cc1 | – | – | – | Not Active | Not Active
c1ccc2c(NCCCCCCCNc3c4c(nc5ccccc35)CCCC4)c3c(nc2c1)CCCC3 | – | 9.03 | – | – | –
c1ccc(-c2nc(-c3ccccc3)n(CCCCCCCNc3c4c(nc5ccccc35)CCCC4)c2-c2ccccc2)cc1 | 1.1 | 92.4 | 80.7 | – | –
Fc1ccc(-c2nc(-c3ccccc3)c(-c3ccccc3)n2CCCCCCNc2c3c(nc4ccccc24)CCCC3)cc1 | – | 55.2 | – | Not Active | –
Clc1cccc(-c2nc(-c3ccccc3)c(-c3ccccc3)n2CCCCCCNc2c3c(nc4ccccc24)CCCC3)c1 | – | 34.8 | – | Not Active | –
N#Cc1ccc(-c2nc(-c3ccccc3)c(-c3ccccc3)n2CCCCCCNc2c3c(nc4ccccc24)CCCC3)cc1 | – | 29.6 | – | Not Active | –
N#Cc1ccc(-c2nc(-c3ccccc3)c(-c3ccccc3)n2CCCCCCCNc2c3c(nc4ccccc24)CCCC3)cc1 | – | 7.1 | – | Not Active | –
COc1ccc(-c2nc(-c3ccccc3)c(-c3ccccc3)n2CCCCCCCCNc2c3c(nc4ccccc24)CCCC3)cc1 | 0.6 | 82.3 | 126 | – | –
O=[N+]([O-])c1ccc(-c2nc(-c3ccccc3)c(-c3ccccc3)n2CCCCCCCNc2c3c(nc4ccccc24)CCCC3)cc1 | 1 | 76.9 | 72.1 | – | –
O=[N+]([O-])c1ccc(-c2nc(-c3ccccc3)c(-c3ccccc3)n2CCCCCCNc2c3c(nc4ccccc24)CCCC3)cc1 | – | 12.4 | – | Not Active | –
